Assay results: ChEMBL document CHEMBL3779799, “Antifibrotic and anticancer action of 5-ene amino/iminothiazolidinones” (Eur J Med Chem, 2016)
Activity calls are given as the source filed them. The rule behind the calls is not given here.

How the values were obtained:
HFL1 [1] = assay: Antifibrotic activity in HFL1 cells assessed as inhibition of cell viability after 48 hrs by sulforhodamine B assay; format: functional, cell-based; settings: Homo sapiens, HFL1, 48 h
Procedure, shortened: (§1)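 HFL-1 human fetal lung fibroblasts (DMEM, 10% FCS, passages 14–18) seeded at 8000 cells/well, attached overnight, then exposed to a range of concentrations for 48 h in triplicate. Cells were fixed with TCA and stained with 0.4% SRB, bound dye was solubilized in Tris, and OD was read at 570 nm relative to control.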

HFL1 [2] = assay: Antifibrotic activity in HFL1 cells assessed as inhibition of cell viability at >1 uM after 48 hrs by sulforhodamine B assay relative to control; format: functional; settings: Homo sapiens, HFL1, 48 h; procedure, shortened: as §1
[3] = Antioxidant activity assessed as inhibition of superoxide anion generation upto 10 uM measured for 3 mins by nitro blue tetrazolium assay; format: physicochemical; settings: 0.05 h
Procedure, shortened: (§2)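 Cell-free superoxide generated by xanthine (1 mM) and xanthine oxidase (0.11 U/mL), with NBT (50 µM) as detector. Compounds in DMSO were tested up to 10 µM, with DMSO held at 0.1%. NBT reduction rate (dA560/dt) was read spectrophotometrically over 3 min from the linear part.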

HFL1 [4] = assay: Antifibrotic activity in HFL1 cells assessed as reduction in cell proliferation at 0.1 to 1 uM after 150 hrs by xCelligence analysis; format: functional, cell-based; settings: Homo sapiens
Procedure, shortened: (§3)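 HFL-1 cells were seeded at 20,000/well and monitored by real-time impedance (xCelligence). Compound or DMSO vehicle was added at ~30 h, once attachment was maximal, and cells were followed for another 150 h. P150 was taken as the signal difference between 30 h and 180 h; Pdot was the maximum slope of the curve.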

HFL1 [5] = assay: Antifibrotic activity in HFL1 cells assessed as reduction in maximum rate of cell proliferation after 150 hrs by xCelligence analysis; format: functional, cell-based; settings: Homo sapiens; procedure, shortened: as §3
[6] = Antioxidant activity assessed as inhibition of superoxide anion generation measured for 3 mins by nitro blue tetrazolium assay; format: physicochemical; settings: for Emax: 0.05 h; procedure, shortened: as §2
HFL1 [7] = assay: Antifibrotic activity in HFL1 cells assessed as reduction in cell proliferation after 150 hrs by xCelligence analysis; settings: Homo sapiens
MCF7 = assay: Cytotoxicity against human MCF7 cells assessed as cell growth at 10^-4 M after 48 hrs by sulforhodamine B assay relative to control; format: functional; settings: MCF7, 48 h, read-out: Activity
Procedure, shortened: (§4)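 Cells were inoculated and preincubated 24–48 h, then exposed to a single dose of 10^-4 M for 48 h. SRB protein staining was the endpoint, and growth percent was calculated versus untreated controls.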

[8] = Cytotoxicity against human SF268 cells assessed as cell growth at 10^-4 M after 48 hrs by sulforhodamine B assay relative to control; format: functional; settings: SF-268, 48 h, read-out: Activity; procedure, shortened: as §4
NCI-H460 = assay: Cytotoxicity against human NCI-H460 cells assessed as cell growth at 10^-4 M after 48 hrs by sulforhodamine B assay relative to control; format: functional; settings: NCI-H460, 48 h, read-out: Activity; procedure, shortened: as §4
[9] = Cytotoxicity against human SNB75 cells assessed as cell growth at 10^-5 M after 48 hrs by sulforhodamine B assay relative to control; format: functional; settings: SNB-75, 48 h, read-out: Activity
Procedure, shortened: (§5)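 NCI ~60 human tumor cell line one-dose screen covering nine cancer types. Cells were preincubated 24–48 h, then exposed to compound at 10^-5 M for 48 h. SRB protein staining was the endpoint, and growth percent was calculated versus untreated control cells.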

[10] = Cytotoxicity against human NCI60 cells assessed as cell growth at 10^-5 M after 48 hrs by sulforhodamine B assay relative to control; format: functional; settings: NCI60, 48 h, read-out: Activity; procedure, shortened: as §5
[11] = Cytotoxicity against human RPMI8226 cells assessed as cell growth at 10^-5 M after 48 hrs by sulforhodamine B assay relative to control; format: functional; settings: RPMI-8226, 48 h, read-out: Activity; procedure, shortened: as §5
[12] = Cytotoxicity against human UO31 cells assessed as cell growth at 10^-5 M after 48 hrs by sulforhodamine B assay relative to control; format: functional; settings: UO-31, 48 h, read-out: Activity; procedure, shortened: as §5
NCI-H522 = assay: Cytotoxicity against human NCI-H522 cells assessed as cell growth at 10^-5 M after 48 hrs by sulforhodamine B assay relative to control; format: functional; settings: NCI-H522, 48 h, read-out: Activity; procedure, shortened: as §5
[13] = Growth inhibition of human NCI60 cells after 48 hrs by sulforhodamine B assay; format: functional; settings: NCI60, 48 h
Procedure, shortened: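 NCI ~60-cell-line panel with five 10-fold dilutions (10^-4 to 10^-8 M) and 48 h continuous exposure, using an SRB endpoint. Percentage growth was derived from time-zero, control and treated absorbances. Values are expressed as > or < when outside the tested range.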

Row | IC50 [6] [nM] | Emax [6] [%] | Compound | IC50 (HFL1 [1]) [nM] | Emax (HFL1 [2]) [%] | other results
1 |  |  | COc1ccccc1NC(=O)CSc1nnc(NC2=NC(=O)/C(=C/c3ccc(Cl)cc3)S2)s1 | 40 | 17.4 | 
2 |  |  | O=C1N=C(Nc2ccc(Cl)cc2)/C(=C/c2cccs2)S1 | 570 | 79 | inhibition (INH) [3]: Not Active; Activity (HFL1 [4]): Active; Activity (HFL1 [5]): Dose-dependent effect
3 |  |  | CCC1S/C(=N\N=C/c2cccnc2)N(Cc2ccco2)C1=O (mixture of isomers) | 210 | 44.7 | 
4 | 810 | 86.4 | COc1ccc(/C=C2\SC(Nc3nnc(SCC(=O)Nc4ccc(Cl)cc4)s3)=NC2=O)cc1 | 160 | 53.8 | 
5 | 3400 | 55 | CC(=C/c1ccccc1)/C=C1\SC(N(C)c2ccc(O)cc2)=NC1=O | 10 | 34 | Activity (HFL1 [7]): Dose-dependent effect; Activity (HFL1 [5]): Dose-dependent effect
6 |  |  | O=C1N=C(Nc2ccc(O)cc2)S/C1=C1\C(=O)Nc2ccccc21 |  |  | growth at 100 µM (MCF7): 108%; growth at 100 µM [8]: 118%; growth at 100 µM (NCI-H460): 96%
7 |  |  | O=C1N=C(Nc2ccc(O)cc2)S/C1=C\C=C/c1ccccc1 |  |  | growth at 100 µM (MCF7): 124%; growth at 100 µM [8]: 103%; growth at 100 µM (NCI-H460): 140%
8 | 960 | 47.4 | CN(C1=NC(=O)/C(=C/C(Cl)=C/c2ccc([N+](=O)[O-])cc2)S1)c1ccc(O)cc1 |  |  | 
9 | 290 | 81.8 | COc1ccc(-c2nnc(/N=C3\NC(=O)CS3)o2)cc1 | 470 | 84.6 | growth at 10 µM [9]: 71.9%; growth at 10 µM [10]: 102%; Activity (HFL1 [4]): Active
10 |  |  | Cc1cc(O)c(C(C)C)cc1NC1=NC(=O)S/C1=C\c1ccc(Cl)cc1 | 30 | 75.5 | 
11 |  |  | Cc1ccc(=O)n(-c2ccccc2)c1 [PIRFENIDONE] | 710 | 78.5 | growth at 10 µM [11]: 76%; growth at 10 µM [12]: 76.9%; growth at 10 µM [10]: 96.3%; growth at 10 µM (NCI-H522): 79.8%; inhibition (INH) [3]: Not Active; Activity (HFL1 [7]): Dose-dependent effect
12 |  |  | O=C1CS/C(=N\N=C/c2cccnc2)N1Cc1ccco1 | 500 | 69.4 | 

Row | Compound | IC50 [6] [nM] | Emax [6] [%] | IC50 (HFL1 [1]) [nM] | Emax (HFL1 [2]) [%] | other results
13 | O=C1N=C(Nc2nccs2)S/C1=C1\C(=O)Nc2ccc(Br)cc21 | 380 | 67.4 |  |  | GI50 [13]: 95500 nM; CC50 ([13]; read-out: pLC50 (the source's name) (converted)): 100000 nM; TGI ([13]; read-out: pTGI (converted)): 100000 nM
